LMPTP inh: blocks human LMPTP phosphatase | inhibition, % at 20 µM | 0.22% of 360,000 active | P24666 | AID 651560 | recombinant LMPTP-A, OMFP fluorogenic substrate, fluorescence intensity;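 active = compounds that cut the enzyme signal by at least half of the control window in the single-dose screen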;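 also: plate controls were DMSO wells with enzyme plus substrate for no effect and substrate without enzyme for full effect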
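Test system: LMPTP-A, protein tyrosine phosphatase of low molecular weight; Input: 0.625 nM enzyme; Incubation: 50 min dark incubation at room temperature; Signal: endpoint fluorescence intensity from OMFP dephosphorylation; Read-out basis: % inhibition versus control wells.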
F508del corr: correctors of CFTR F508del function in bronchial epithelial cells. 0.36% of 350,000 active. activity (quench increase), % at 7.58 µM. CFBE cells, YFP halide quenching; stimulated with forskolin plus potentiator P3; % fluorescence drop versus neutral controls. AID 720511;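 active = mean added fluorescence quench of at least 8% versus neutral control, with both replicates also reaching 8%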;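 also: cells transiently co-express mutant CFTR-F508del with the halide-sensitive YFP; corrector assay measuring rescue of mutant channel to the surface after 24 h compound exposure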
DNMT1 inh: DNMT1 (human) enzyme inhibition; 0.83% of 360,000 active; P26358; inhibition (reported as % activation of signal), % at 10 µM; DNMT1 molecular beacon, Hinp1I cleavage, fluorescence; in the data active = inhibition above about 50%
Scp1 inh: Scp-1 (human) phosphatase inhibition | Q9GZU7 | Recombinant Scp1, phosphopeptide, malachite green phosphate absorbance | inhibition, % at 20 µM | 0.88% of 340,000 active;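 active = inhibition above about 50% at 20 µM, limit read from the data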;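 also: plate controls were DMSO wells with enzyme for no effect and wells lacking enzyme for full effect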
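Test system – truncated SCP-1 phosphatase (76-261aa) · Reagent – Phosphorylated 17-residue peptide substrate · Incubation – 45 min room-temperature reaction, 5 min colour, 30 min stabiliser · Detection – colorimetric phosphate reagent with accelerator and stabiliser, absorbance at 630 nm · Measure – % inhibition at 20 µM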
STEP block: inhibitors of human striatal-enriched phosphatase STEP; P54829; recombinant STEP, OMFP fluorogenic substrate, fluorescence; inhibition, % at 20 µM; 0.25% of 360,000 active;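 active = inhibition at 20 µM, scaled per plate between control wells, above about 37%, limit read from the data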;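 also: 0% = DMSO with enzyme and substrate and 100% = substrate only without enzyme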
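Test system: STEP tyrosine phosphatase / Reagent: OMFP at 25 µM / Doses: 20 µM, 1% DMSO / Read-out: percent inhibition scaled to no-enzyme and uninhibited-enzyme controls, plate-pattern corrected / Detection: FITC-channel fluorescence of OMFP product / Medium: Bis-Tris buffer pH 6.0, 2.5 mM DTT, 0.005% Tween 20 / Schedule: 20 min at room temperature, dark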
SUMO1 PPI mod: alters human SUMO1 binding to SIM partners. SUMO1 binding to a labelled peptide, TR-FRET, 1 h. inhibition, % at 20 µM. 0.33% of 360,000 active. P63165. AID 602429; in the data active = inhibition above about 37%
Scp1 confirm: confirmation of human Scp-1 phosphatase inhibitors. shares compounds with Scp1 inh. recombinant SCP-1 catalytic domain, phosphate release, malachite green absorbance. inhibition, % at 20 µM. 61% of 2,500 active. AID 540281;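 also: plate controls were DMSO with enzyme for no effect and buffer wells lacking enzyme for full effect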
MG interference: colorimetric interference in Scp-1 counter-screen; shares compounds with Scp1 inh; Colorimetric interference counterscreen, malachite green absorbance 630 nm; apparent inhibition (interference), % at 20 µM; 2,500 tested, under 10 active; AID 540313;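 also: compounds added after enzyme reaction finished so only phosphate colour detection is probed; plate controls were DMSO wells with completed Scp-1 reaction for no effect and substrate wells lacking enzyme for full effect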
Scp1 DSF: binds human Scp-1, shifting its melting temperature; shares compounds with Scp1 inh; Recombinant SCP1, Sypro Orange thermal shift Tm; thermal shift relative to vanadate control, % at 40 µM; 25% of 1,500 active; AID 540329;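 active = substances whose mean melting-temperature shift, as a percentage of the reference inhibitor's shift, reaches about 5.3%, limit read from the data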;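 also: 0% = Tm of DMSO wells and 100% = Tm with sodium orthovanadate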
* = called active by the depositor; / = not tested or not shown. Shown are actives, neighbours in structure and some others; about 1.6% of the full set was active somewhere.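 The calls were made as follows, unless noted: active = inhibition of at least 30% at 20 µM; inactive = the rest.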

SMILES | LMPTP inh | F508del corr | DNMT1 inh | Scp1 inh | STEP block | SUMO1 PPI mod | Scp1 confirm | MG interference | others
COc1ccccc1-c1cn(CC[C@H]2CC[C@H](NC(=O)CCN3CCCCC3)[C@H](CO)O2)nn1 | / | 0 | / | / | / | / | / | /
Cc1cccc(OCC(=O)Nc2ccncc2)c1C | -2 | / | 2 | 53* | -3 | -2 | -21 | -16
CO[C@@H]1CC[C@@H]2CCOc3c(C#N)cccc3C(=O)N(C)C[C@H](c3ccccc3)CC(=O)N(C)C[C@H]1O2 | / | 1 | / | / | / | / | / | /
COc1ccccc1-c1ccc2c(c1)O[C@H](CN(C)C(=O)Nc1cccc(F)c1)[C@@H](C)CN([C@H](C)CO)S2(=O)=O | / | -2 | / | / | / | / | / | /
CCCc1c(C(=O)N/N=C/c2ccc(C)s2)nnn1-c1nonc1N | 29 | -2 | 25 | 61* | 12 | -2 | 27 | -7
COc1ccc2c(c1)c(=O)oc1c(C)c(OC(C)C(=O)N[C@@H](Cc3c[nH]c4ccc(O)cc34)C(=O)O)ccc12 (stereo partly specified) | 3 | 1 | 12 | 58* | -1 | 27 | 43* | -23 | Scp1 DSF=9.6*
COC(=O)c1sccc1NC(=O)CSc1ccccc1N | 0 | 3 | 0 | 58* | -1 | 7 | -22 | -19
Cn1c(SCC(=O)Nc2ccc3nc(SCC(=O)NC4CC4)sc3c2)nnc1-c1ccccc1 | 0 | / | -6 | -3 | 6 | 1 | / | /
CN(C)C(=O)[C@@H]1[C@@H](CO)[C@@H]2Cn3c(ccc(C4=CCCC4)c3=O)[C@H]1N2C(=O)c1ccccc1 | / | -1 | / | / | / | / | / | /
Cc1nnc(N2C(=O)c3oc4ccccc4c(=O)c3C2c2ccco2)s1 (stereo unspecified) | 0 | 2 | 39 | 60* | 4 | 2 | 42* | -1 | Scp1 DSF=0
CCn1cc(C(=O)NCc2ccccc2F)c(=O)c2ccc(C)nc21 | -1 | / | 3 | -12 | 1 | 15 | / | /
C=CC#CC1(O)CC(C)[N+](C)(C)CC1C (stereo unspecified) | -3 | 2 | 5 | 104* | -1 | 2 | 78* | -15 | Scp1 DSF=-26
NC(=O)CN1CCN(S(=O)(=O)c2ccc(Cl)cc2)CC1 | 0 | -1 | -1 | -7 | 6 | -2 | / | /
CC(C(=O)N1CCCCC1)N1CCN(S(=O)(=O)c2ccc(Cl)cc2)CC1 (stereo unspecified) | -1 | 0 | 5 | 97* | -2 | -3 | 78* | -13 | Scp1 DSF=-9
Cc1ccc(-c2nc3ccccc3nc2-c2ccccc2)cc1 | 3 | 2 | -1 | 0 | 1 | -15 | / | /
COc1ccc2c(c1OC)C(=O)N1N=C(c3ccc(-c4ccccc4)cc3)CC21 (stereo unspecified) | 4 | 1 | -1 | -8 | 1 | -4 | / | /
C/C(=N\Nc1nncc2ccccc12)c1ccc(O)cc1 | 1 | -2 | -1 | -1 | 0 | -4 | / | /
Cc1ccccc1S(=O)(=O)NCC[C@@H]1CC[C@H](NC(=O)Nc2cccc(F)c2)[C@H](CO)O1 | / | 3 | / | / | / | / | / | /
Cc1nnc(SCC2=C(C(=O)O)N3C(=O)C(NC(=O)COc4ccc(F)cc4)C3SC2)s1 (stereo unspecified) | 1 | -5 | 43 | 39 | 0 | 17 | / | /
COc1c(O)cc2c(c1O)[C@@H]1OC(CO)C(O)C(O)[C@H]1OC2=O (stereo partly specified) | 0 | 3 | -1 | -1 | -2 | 1 | -7 | -5
CC(=O)Nc1ccc(S(=O)(=O)NCCC(=O)OCC(=O)N2CCN(C(=O)c3ccco3)CC2)cc1 | -2 | 1 | 12 | 77* | 0 | 3 | 66* | -17 | Scp1 DSF=5.9*
N#CCCN(/N=C/c1cccnc1)C1=NS(=O)(=O)c2ccccc21 | -1 | / | -3 | 3 | -1 | 9 | / | /
CC(=O)N(C)C[C@@H]1Oc2ncc(/C=C/c3ccccc3)cc2C(=O)N([C@H](C)CO)C[C@@H]1C | / | 2 | / | / | / | / | / | /
O=C(C[C@H]1C=C[C@@H](NC(=O)Nc2ccc(F)cc2)[C@@H](CO)O1)NCc1cccc(F)c1 | / | 2 | / | / | / | / | / | /
O=C(COc1ccc(Cl)cc1)NNC(=O)c1ccc(=O)[nH]c1 | 0 | 3 | 1 | 59* | 2 | -3 | 26 | 6
SMILES | LMPTP inh | F508del corr | DNMT1 inh | Scp1 inh | STEP block | SUMO1 PPI mod | Scp1 confirm | MG interference | others
COc1ccc(NC(=O)Nc2ccc3c(c2)C(=O)N([C@@H](C)CO)C[C@H](C)[C@@H](CN(C)Cc2ccncc2)OCCCC[C@@H](C)O3)cc1 | / | 1 | / | / | / | / | / | /
CC(C)S(=O)(=O)C1=NSC2=NC(=O)/C(=C\c3ccc(-c4cccc(C(=O)O)c4)o3)C(=N)N21 | 2 | -3 | 35 | 65* | 3 | 9 | 68* | -7 | Scp1 DSF=5
CCOc1cc(/C=C/c2cccc[n+]2C)ccc1OCC(=O)Nc1ccc(C)cc1 | 0 | -1 | 0 | 4 | -4 | -25 | / | /
COc1ccc(NC(C)=[N+](C)CCNS(=O)(=O)c2ccc(Cl)cc2)cc1 | -1 | -2 | 3 | 96* | -4 | -1 | 93* | -4 | Scp1 DSF=-21
O=C(COC(=O)c1ccc(OC(F)(F)F)cc1)Nc1ncccn1 | -1 | -3 | 20 | 82* | -2 | 11 | 49* | -6 | Scp1 DSF=-5
Cc1onc(-c2c(F)cccc2Cl)c1C(=O)NCCN1CCNC1=O | 1 | 0 | 1 | -14 | -1 | 4 | -6 | -11
COc1ccc(/C=N/NC(=O)c2ccc(COCC(F)(F)C(F)F)cc2)cc1 | -2 | / | 0 | -1 | -1 | 2 | / | /
CCN(CCCCN1C(=O)c2ccccc2C1=O)c1ccc2c(c1)C(=O)N(C)C2=O | 6 | / | 31 | 67* | 2 | -15 | 68* | -11 | Scp1 DSF=1
CC(=O)Nc1ccc(NC(=O)CSc2nc(N)c(NC(=O)c3ccccc3F)c(=O)[nH]2)cc1 | 9 | -1 | 16 | 53* | 2 | 19 | 49* | -1 | Scp1 DSF=-21
C/C=C/c1cccc(-c2nc(C(=O)N(C)C)cc3c2[C@H](CCO)N([S@@](=O)C(C)(C)C)C3)c1 | / | 2 | / | / | / | / | / | /
O=C1NC(=S)SC1=Cc1cc(Br)ccc1O | 0 | 2 | 7 | 67* | -1 | 16 | 2 | -24
Cc1cccc(CN(CC(=O)N/N=C/c2ccco2)S(=O)(=O)c2ccc(Cl)cc2)c1 | 2 | / | 37 | 58* | 3 | 3 | 48* | -16 | Scp1 DSF=4
C[C@H]1CN([C@@H](C)CO)C(=O)c2cc(-c3cccc(C#N)c3)cnc2O[C@@H]1CN(C)C(=O)c1cnccn1 | / | 1 | / | / | / | / | / | /
